The text below walks through data of paper PMC9358981 (Journal of pharmacological and toxicological methods, 2021).

One experiment has as its target human S1R (Homo sapiens, UniProt Q99720). Kind of experiment: Radioligand competition binding with [3H]-. The conditions noted are these: for Pseudo-Hill slope at the S1R: competition with [3H]-(+)-pentazocine; for S2R/S1R ratio (Ki S2R / Ki S1R): selectivity for S1R over S2R, fold.
In the next experiment the target is human S2R (Homo sapiens, UniProt Q5BJF2). Nature of the experiment: Radioligand competition binding with [3H]-DTG at the S2R. To be noted: for Pseudo-Hill slope at the S2R: competition with [3H]-DTG. A general note: Displacement assays read how much labelled ligand stays bound in the presence of the test substance.
Chain of human S2R (Q5BJF2 whole entry): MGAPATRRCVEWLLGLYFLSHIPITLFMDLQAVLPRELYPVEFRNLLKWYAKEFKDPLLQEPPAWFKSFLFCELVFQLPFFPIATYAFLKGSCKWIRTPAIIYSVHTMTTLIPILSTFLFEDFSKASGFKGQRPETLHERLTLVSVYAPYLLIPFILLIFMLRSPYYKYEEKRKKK
The next experiment deals with MCF7-hS1R cells. Nature of the experiment: Bradykinin. Type of experiment: cell-based, human. The conditions noted are these: pre-treatment with sigma ligand.
Another experiment relates to MN9D cells. Nature of the experiment: BDNF secretion via in situ ELISA. Type of experiment: cell-based. The conditions noted are these: for Stimulation of BDNF secretion (in words) / Efficacy of BDNF secretion: 10 μM, MN9D cells; for Efficacy of BDNF secretion: normalized to the maximal response of 10 μM 4-PPBP.
Another experiment concerns PC-6-15 cells. Nature of the experiment: NGF induced neurite sprouting. The conditions noted are these: for Effect on neurite sprouting, ligand alone / Potentiation of NGF induced neurite sprouting: 24 hours; for Effect on neurite sprouting, ligand alone: 0.5% serum; for Potentiation of NGF induced neurite sprouting: co-treated with 0.3 ng/mL NGF. The class given is cell-based, rat. The procedure, abridged:
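PC12-derived PC-6-15 cells overexpressing trkA, kept in RPMI1640 with 10% horse serum, 5% FBS and 0.1 mg/mL G418. Plated on type I collagen in 0.5% serum medium. Treated 24 hours in duplicate with vehicle (DMSO 1:1000 v/v), test compound, NGF (0.3–100 ng/mL concentration-response), or test compound plus 0.3 ng/mL NGF. Neurite length/cell was total traced neurite length divided by total cell count.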

The mark [1] stands for this setting: read-out: S1R affinity (Ki), displacement of 0.5 nM [3H]-(+)-pentazocine, MCF-7-S1R, mean ± SEM.
Setting [2] is: 15 nM BD1063, Fractional Occupancy = [ligand]/([ligand]+Ki).

“Also recorded” adds a separate entry of the source. Read-outs that look alike come from different tables or passages of the source.

Chain of human S1R (Q99720 whole entry): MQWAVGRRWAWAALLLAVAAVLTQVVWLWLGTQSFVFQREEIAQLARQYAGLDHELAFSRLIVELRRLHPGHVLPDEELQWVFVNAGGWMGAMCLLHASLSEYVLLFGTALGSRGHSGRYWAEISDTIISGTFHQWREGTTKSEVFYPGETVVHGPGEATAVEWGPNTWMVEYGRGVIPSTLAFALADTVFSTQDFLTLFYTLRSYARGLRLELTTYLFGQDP

On to `CCCN(CCC)CCc1ccc(OC)c(OCCc2ccccc2)c1` [NE-100], for which, on human S1R, the “Pseudo-Hill slope at the S1R” value is recorded as −3.1. For the same molecule, the “Pseudo-Hill slope at the S2R” value at human S2R is on record as “near unity”. Besides, the “Effect of sigma ligand on the bradykinin calcium response” value in the experiment on MCF7-hS1R cells is on record as “no significant potentiation or suppression”.
For `CCCCOCCOC(=O)C(c1ccccc1)N(CC)CC` (stereo not drawn) [Cas# 1796909-31-3, 2-Butoxyethyl 2-(diethylamino)-2-phenylacetate], the “Stimulation of BDNF secretion (in words)” value with MN9D cells is recorded as “BDNF secreting activity”.
In the case of `CCN(CC)CCOCCOC(=O)C1(c2ccccc2)CCCC1` [Carbetapentane], at human S1R, the Ki – broadly, the equilibrium dissociation constant of an inhibitor or competing ligand from its target – is 19.8 ± 2.3 nM and the “S2R/S1R ratio (Ki S2R / Ki S1R)” value is on record as 3. The affinity on human S2R corresponds to a Ki of 55.7 ± 3.8 nM. Further, in the experiment on MN9D cells (24 hrs, mean ± SEM), the “Efficacy of BDNF secretion” value came out at 0.73 ± 0.05. In addition, in the experiment on PC-6-15 cells, the “Effect on neurite sprouting, ligand alone” value (shortened to “Effect on neurite sprouting”) is “none of them had any effect” and the “Potentiation of NGF induced neurite sprouting” value (from here on “Potentiation”) is “none of them had any effect”.
`CCN(CC)CCOCCOC(=O)C(CC)(CC)c1ccccc1` [Oxeladin]: the figures for the inhibitory constant (Ki) at human S1R and on human S2R were 25 ± 4.3 nM and 148 ± 64 nM, respectively.
Take `CC(CN1c2ccccc2Sc2ccccc21)N(C)C` (stereo not drawn) [Promethazine]: the Emax at 10 µM in the experiment on MN9D cells (MN9D, read-out: Efficacy for BDNF secretion, % of the maximum response) was determined as 103%. For the same molecule, the “Potentiation” value with PC-6-15 cells was “neither 4-PPBP or promethazine enhanced NGF induced sprouting”.
With `CCC(C/C=C/c1ccccc1)(c1ccccc1)N(C)CC1CC1` (single isomer, unassigned; (+)) [(+)-Igmesine], at human S1R (setting [1]), the inhibition constant Ki is 9.2 ± 2.2 nM. Moreover, the “S2R/S1R ratio (Ki S2R / Ki S1R)” value at human S1R came out at 18. For the same molecule, the “Efficacy of BDNF secretion” value with MN9D cells (24 hrs, mean ± SEM) stood at 0.42 ± 0.03. For the same molecule, the “Stimulation of BDNF secretion (in words)” value in the experiment with MN9D cells was “BDNF secreting activity”. The “Reversal of the BDNF response by S1R-selective concentration of BD1063” value in the experiment on MN9D cells (compound 10 μM + 15 nM BD1063, MN9D cells) is listed as “could be reversed”.
Consider (+)-SKF10047, for which, in the experiment on MCF7-hS1R cells, the “Effect of sigma ligand on the bradykinin calcium response” value is recorded as “no significant potentiation or suppression”.
`c1ccc(CCCCN2CCC(c3ccccc3)CC2)cc1` [4-PPBP]: the “Pseudo-Hill slope at the S1R” value at human S1R was −3.1. Moreover, at human S2R, the “Pseudo-Hill slope at the S2R” value is “near unity”. In addition, in the experiment on MN9D cells (10 μM 4-PPBP, 24 hrs, mean ± SEM, n = 3–10, baseline 75.4 ± 6.9), the “Secreted BDNF at maximal stimulation” value is given as 128.6 ± 12.8 pg/mL. The “Efficacy of BDNF secretion” value with MN9D cells (24 hrs, mean ± SEM) was 1. Further, the “Stimulation of BDNF secretion (in words)” value with MN9D cells is reported as “robust BDNF secretion response”. Also, the “Effect of sigma ligand on the bradykinin calcium response” value in the experiment on MCF7-hS1R cells was “no significant potentiation or suppression”. Besides, in the experiment on PC-6-15 cells, the “Effect on neurite sprouting” value is listed as “unable to stimulate neurite sprouting” and the “Potentiation” value is listed as “neither 4-PPBP or promethazine enhanced NGF induced sprouting; also recorded: nor did it potentiate NGF induced sprouting”.
With `CN1CCN(CCc2ccc(Cl)c(Cl)c2)CC1` [BD1063], the “Calculated S1R occupancy” value on human S1R (setting [2]) is recorded as 74%. At human S1R, the “Pseudo-Hill slope at the S1R” value is “equal to unity” and the “S2R/S1R ratio (Ki S2R / Ki S1R)” value was 38. Moreover, the inhibitory constant (Ki) on human S1R (setting [1]) turned out to be 5.6 ± 0.5 nM. Further, the “Calculated S2R occupancy” value at human S2R (setting [2]) is listed as 7%. Moreover, at human S2R, the “Pseudo-Hill slope at the S2R” value is “near unity”. Further, the “Effect of sigma ligand on the bradykinin calcium response” value in the experiment with MCF7-hS1R cells is listed as “no significant potentiation or suppression”.
Regarding `COCCCC/C(=N\OCCN)c1ccc(C(F)(F)F)cc1` [fluvoxamine], in the experiment with PC-6-15 cells, the “Effect on neurite sprouting” value is on record as “none of them had any effect” and the “Potentiation” value is “none of them had any effect”.
Take `CCC(C(=O)OCCOCCN(CC)CC)c1ccccc1` (stereo not drawn) [Butamirate]: the Ki on human S1R worked out at 17.2 ± 1.7 nM; at human S2R it was 214 ± 41 nM. For the same molecule, the “Stimulation of BDNF secretion (in words)” value with MN9D cells is recorded as “completely abolished the BDNF secretion activity”.
For `COc1cc2c(cc1OC)C(=O)C(CC1CCN(Cc3ccccc3)CC1)C2` (stereo not drawn) [Donepezil], the “Stimulation of BDNF secretion (in words)” value in the experiment with MN9D cells is reported as “BDNF secreting activity”.
As for `O=C(OCCN1CCOCC1)C1(c2ccccc2)CCCCC1` [PRE-084], on human S1R, the “Pseudo-Hill slope at the S1R” value is −0.98. Also, the “Pseudo-Hill slope at the S2R” value on human S2R was “near unity”. Moreover, the “Stimulation of BDNF secretion (in words)” value in the experiment with MN9D cells is “no effect; also recorded: failed to stimulate BDNF secretion; also recorded: no activity”. For the same molecule, in the experiment on MCF7-hS1R cells, the “Effect of sigma ligand on the bradykinin calcium response” value is listed as “no significant potentiation or suppression”. Further, in the experiment on PC-6-15 cells, the “Effect on neurite sprouting” value is “none of them had any effect” and the “Potentiation” value is on record as “none of them had any effect”.

B1: NGF: nerve growth factor (βNGF, EMD Millipore) (protein, UniProt P01139 122-241, looked up)
Beta-nerve growth factor: SSTHPVFHMGEFSVCDSVSVWVGDKTTATDIKGKEVTVLAEVNINNSVFRQYFFETKCRASNPVESGCRGIDSKHWNSYCTTTHTFVKALTTDEKQAAWRFIRIDTACVCVLSRKATRRG
modifications: beta-NGF
As for B1, the “Lowest concentration tested that induced neurite sprouting” value in the experiment with PC-6-15 cells (0.3 to 100 ng/mL tested) was 0.3 ng/mL.
